Series [1] is described as follows: Half life required for the release of paracetamol. The format is ADME.
Series [2] is described as follows: Relative rate constant for release of paracetamol was determined. The format is ADME.
Series [3] is described as follows: Rate constant for release of paracetamol was determined. The format is ADME.
The species entered for series [4] is Mus musculus. Briefly: Effect on glutathione levels in mice. It counts as functional. A digest of the protocol:
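Male BALB/c mice (17–21 g, 5 weeks old), four per group, given a single ip dose of 3.3 mmol/kg in 30% propyleneglycol. Controls received vehicle ip. Livers were taken 2 h after dosing and kept on ice. Reduced glutathione in liver homogenate was measured at once with DTNB and reported as µmol/g tissue.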

Turning to `CC(=O)Nc1ccc(OC(=O)CNC(=O)[C@@H]2CCCN2)cc1.O=C(O)C(F)(F)F`, the T1/2 in series [1] was 2 min. In series [2], this compound returned a Krelative of 0.41. In series [3], this compound came in with a K obs of 0.0059 s⁻¹.

Compound `CC(=O)Nc1ccc(OC(=O)CNC(=O)[C@@H](N)C(C)C)cc1.O=C(O)C(F)(F)F` returned a T1/2 in series [1] of 16 min. In series [4], the Glutathione levels stood at 3.87 umol/g tissue. In series [2], this compound displayed a Krelative of 0.05. In series [3], this compound registered a K obs of 0.00071 s⁻¹.

In turn, `CC(=O)Nc1ccc(OC(=O)CNC(=O)[C@@H](N)Cc2ccccc2)cc1.O=C(O)C(F)(F)F` registered a T1/2 in series [1] of 14 min. In addition, in series [4], the Glutathione levels is listed as 2.68 umol/g tissue. In series [2], this compound gave a Krelative of 0.06. Moreover, the K obs in series [3] is 0.000821 s⁻¹.

Regarding `CC(=O)Nc1ccc(OC(=O)CN(C)C(=O)CN)cc1.O=C(O)C(F)(F)F`, the K obs entry in series [3] was “Too fast to be monitored”.

In turn, `CC(=O)Nc1ccc(OC(=O)[C@@H](NC(=O)CN)C(C)C)cc1.O=C(O)C(F)(F)F` showed a T1/2 in series [1] of 20 min. This compound yielded a Krelative in series [2] of 0.04. The same compound gave a K obs in series [3] of 0.00057 s⁻¹.

Compound `CC(=O)Nc1ccc(OC(=O)[C@H](C)NC(=O)CN)cc1.O=C(O)C(F)(F)F` had a T1/2 in series [1] of 0.9 min. In addition, the Krelative in series [2] worked out at 0.94. For the same compound, in series [3], the K obs was determined as 0.0134 s⁻¹.

`CC(=O)Nc1ccc(OC(=O)[C@@H]2CCCN2C(=O)CN)cc1.O=C(O)C(F)(F)F`: the K obs entry in series [3] was “Too fast to be monitored”.

`CC(=O)Nc1ccc(OC(=O)CNC(=O)CN)cc1.O=C(O)C(F)(F)F`: the T1/2 in series [1] was 0.8 min. Further, in series [2], the Krelative stood at 1. For the same compound, the K obs in series [3] worked out at 0.0143 s⁻¹.

As for `CNCC(=O)NCC(=O)Oc1ccc(NC(C)=O)cc1.O=C(O)C(F)(F)F`, the K obs result in series [3] was “Too fast to be monitored”.

As for `CC(=O)Nc1ccc(OC(=O)[C@H](Cc2ccccc2)NC(=O)CN)cc1.O=C(O)C(F)(F)F`, the T1/2 in series [1] came out at 2 min. Further, the Glutathione levels in series [4] came out at 3.74 umol/g tissue. For the same compound, the Krelative in series [2] is given as 0.4. In series [3], this compound registered a K obs of 0.00564 s⁻¹.

For `CC(=O)Nc1ccc(OC(=O)CNC(=O)[C@H](C)N)cc1.O=C(O)C(F)(F)F`, the T1/2 in series [1] amounted to 3 min. In addition, the Krelative in series [2] was 0.24. In addition, in series [3], the K obs was determined as 0.0034 s⁻¹.

The record behind these values is ChEMBL document CHEMBL1142037, “Cyclization-activated prodrugs. Synthesis, reactivity and toxicity of dipeptide esters of paracetamol” (Bioorg Med Chem Lett, 2005).
